Hits are enriched below; roughly 3.9% of the tested compounds scored in any of these assays.
OX1R antag-1: blocks the human orexin 1 receptor. O43613. CHO/OX1R cells, Fluo-8 calcium fluorescence, orexin A. inhibition, % at 5 µM. actives 0.43% (n = 330,000). AID 434989;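 active = inhibition above its plate's threshold, mean inhibition of all tested compounds on the plate plus 3 SD, cut at about 37% in these data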
OX1R antag-2: blocks the human orexin 1 receptor | actives 1.8% (n = 330,000) | AID 485270 | inhibition, % at 6.6 µM | O43613 | OX1R-expressing cells, FRET antagonist read-out; in the data active = inhibition mostly above about 38%, no sharp cut-off; inactive = mostly below about 40%
CHO parental Ca: signal in parental CHO cells, OX1R antagonist counter-screen. parental CHO-K1, ATP-induced calcium, Fluo-8 fluorescence. inhibition, % at 5.6 µM. actives 0.63% (n = 330,000);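 active = inhibition above that plate's mean sample inhibition plus 3 SD, cut at about 26% in these data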
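Measured by: calcium-sensitive Fluo-8 fluorescence / Test system: CHO parental line / Controls: ATP-challenged DMSO wells low, unchallenged DMSO wells high / Measure: % inhibition / Compound: single nominal dose of 5.6 µM per compound / Replicates: single well per compound, no replicates / Reagent: ATP as calcium-mobilizing challenge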
TAAR1 ag: agonists of human TAAR1 | Q96RJ0 | CHO RD-HGA16 TAAR1, Fluo-8 calcium fluorescence; vehicle wells 0%, saturating PEA agonist 100% | activation, % at 3 µM | actives 0.99% (n = 360,000);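 active = activation above the mean activation of all test compounds in the run plus 3 SD, cut at about 38% in these data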
Target sequence (Q96RJ0 whole entry, looked up): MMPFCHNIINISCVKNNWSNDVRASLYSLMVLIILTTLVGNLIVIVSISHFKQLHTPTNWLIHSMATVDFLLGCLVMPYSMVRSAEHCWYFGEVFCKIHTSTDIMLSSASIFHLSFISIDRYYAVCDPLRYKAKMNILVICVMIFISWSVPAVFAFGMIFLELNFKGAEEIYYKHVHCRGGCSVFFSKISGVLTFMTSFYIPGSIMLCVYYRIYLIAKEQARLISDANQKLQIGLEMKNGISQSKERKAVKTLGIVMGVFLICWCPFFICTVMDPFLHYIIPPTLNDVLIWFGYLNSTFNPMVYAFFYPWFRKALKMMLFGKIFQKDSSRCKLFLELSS
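Assay system – CHO-derived RD-HGA16 cells with stable Gα16 and human TAAR1 · Compound dosing – one-point dosing at 3 µM (nominal) · Incubation – 17-24 h seeding, 75 min 37 °C dye, 30 min RT · Measured by – kinetic Fluo-8 calcium fluorescence · Control set – DMSO vehicle as 0%, PEA at EC100 as 100% · Repeats – single well for each compound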
TAAR1 antagonist: human TAAR1 antagonism; Q96RJ0; CHO RD-HGA16 TAAR1, Fluo-8 calcium fluorescence, antagonist; inhibition, % at 3 µM; actives 1.5% (n = 360,000);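 active = inhibition above a per-plate cutoff, the mean inhibition of test compounds on that plate plus 3 SD, cut at about 49% in these data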
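System: CHO RD-HGA16 cells bearing hTAAR1. Reagent: EC80 β-phenethylamine stimulus. Schedule: seeding 17-24 h prior, 75-min 37 °C, 30-min RT dye loading. Signal: Fluo-8 intracellular calcium dye fluorescence, real-time kinetic reads. Read-out: % inhibition from peak post-agonist over basal fluorescence ratio. Benchmarks: vehicle wells and EC80 agonist wells. Replicates: n of 1.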
Hits are given with their value; n = inactive; x = no result shown.

SMILES | OX1R antag-1 | OX1R antag-2 | CHO parental Ca | TAAR1 ag | TAAR1 antagonist
Cc1cc(NC(=O)c2cc3cccc([N+](=O)[O-])c3[nH]2)ccc1F | n | 46 | n | n | n
c1ccc(CNc2nc(NCCc3ccncc3)c3sccc3n2)cc1 | x | x | x | 125 | 106
CCC1(CC)NC(=O)N(CC(=O)OCC(=O)Nc2ccccc2OC(F)F)C1=O | n | n | n | n | n
CCCc1[nH]nc2c1C1(CCN(C(=O)OCc3ccccc3)CC1)C(C#N)=C(N)O2 | n | n | n | n | n
CN1OC[C@@H]2CN3C(=Nc4cc(C(F)(F)F)cc(C(F)(F)F)c4)Sc4ccccc4[C@@H]3C[C@@H]21 | x | x | x | n | n
CC(=O)Oc1cccc(Nc2ncnc3ccccc23)c1 | n | n | n | n | n
CCN(CC)CCNC(=O)CCc1c(C)nc2c(c(C)nn2-c2ccc(C)c(C)c2)c1C | x | x | x | n | n
COCCNc1nnc(SCC(=O)NNC(=O)c2ccc([N+](=O)[O-])cc2)s1 | n | 59 | n | n | n
C/C(N)=C(/C#N)C(=O)CSc1nc2ccccc2c(=O)n1CCCO | n | n | n | n | n
COc1ccc2nc(NC3=NC(C(=O)Nc4ccc(C)cc4)CC(=O)N3)nc(C)c2c1 (centres undefined) | n | n | n | x | x
CCOC(=O)C1=C(C)NC(C)=C(C(=O)OCC)C1C(=O)OCC(=O)NCc1ccccc1OC | n | 45 | n | n | n
Cc1cc(N/N=C/c2ccc(Cl)cc2)nc(NCc2ccccc2)n1 | n | n | n | 40 | n
COCCNc1nc(NCc2cccs2)nc2ccsc12 | x | x | x | 122 | 104
CCCCNC(=O)c1sc(=S)n2c1[nH]c(=O)c1ccccc12 | n | 52 | n | n | n
O=C(COC(=O)Cc1cccs1)Nc1ccccc1 | n | n | n | n | n
C[C@H](NC(=O)c1ccccc1)C(=O)OCC(=O)Nc1ccc2c(c1)OCO2 | n | n | n | n | 49
N#C/C(=C/c1ccc(O)c(O)c1)C(=O)NCc1ccc(Cl)cc1 | n | n | n | 47.9 | n
CCCCN(C)c1c(C)nc2ccc(C(=O)Nc3cc(-c4ccccc4)ccc3OC)cn12 | x | x | x | n | n
Cc1[nH]c2ccccc2c1CC(=O)Nc1ccc(Nc2cccnc2)c(-c2ccc(Cl)c(Cl)c2)c1 | x | x | x | n | n
O=C(CCN1C(=O)/C(=C/c2ccccc2Cl)SC1=S)Nc1cccnc1 | n | n | n | n | 50
COc1ccc(NC(=O)CSc2nnc3ccc(-c4ccncc4)nn23)cc1OC | n | n | n | n | n
COCCn1c(N)c(C#N)c2nc3ccccc3nc21 | n | n | n | n | n
C=CC[C@H](CC(=O)N(CCO)Cc1ccccc1)C(=O)N[C@H](COC(=O)[C@@H](CC=C)Cc1ccc(F)cc1)Cc1ccccc1 | n | n | n | n | 52
Cc1nnc(N/N=C/c2ccc(-c3ccc(Br)cc3)o2)n1N | n | 39.6 | n | n | n
CCc1cc(=O)oc2c3c(cc(OCC(=O)NCc4ccncc4)c12)OC(C)(C)CC3 | n | n | n | n | n
SMILES | OX1R antag-1 | OX1R antag-2 | CHO parental Ca | TAAR1 ag | TAAR1 antagonist
COc1ccc(C(C)NCCC(c2ccc(OC(C)C)cc2)c2ccccc2OC)cc1 (centres undefined) | x | x | x | 44 | n
CC(=O)c1ccc(OC(=O)c2ccc(Br)o2)cc1 | n | n | n | n | n
S=C1Nc2ccccc2CS1 | x | x | x | n | n
CC(C)OC(=O)NCCOC(=O)Nc1ccccc1Cl | n | n | n | n | n
Cc1cc2c(nc1C)CCCN2S(=O)(=O)c1c(C)noc1C | x | x | x | n | n
COc1ccccc1C(=O)Nc1cccc2cccnc12 | n | 72.7 | n | n | n
O=C1NC(=S)S/C1=C\C=C\c1ccc([N+](=O)[O-])o1 | x | x | x | 58 | 72
OC[C@H]1O[C@@H](c2nc3ccc(-c4nc(-c5ccc(Br)cc5)no4)cc3[nH]2)C[C@@H]1O | x | x | x | n | n
COC(=O)C[C@@H]1CC[C@H](NC(=O)Nc2ccc(OC)cc2)[C@@H](CO)O1 | x | x | x | n | n
COCCCNC(=S)N1CCN(c2nc(-c3ccc(Cl)cc3)cs2)CC1 | x | x | x | n | 62
COc1ccc(NC(=O)c2ccc(Cl)c(S(=O)(=O)N3CCc4ccccc4C3)c2)cn1 | n | n | n | n | 65.6
OCc1ccc2c(c1)c(-c1ccc3c(c1)OCCO3)c(-c1ccccc1)n2-c1ccccc1 | n | n | n | n | 62
CCCCCc1c(-c2ccc(F)cc2F)ncn1CCc1ccccc1OC | x | x | x | n | n
Cc1cc(N2CCCC2)ccc1/C=C1\NC(=S)N(C)C1=O | 48 | n | 41 | 51 | n
Cc1ccc(C(C)C)c(OCC(=O)NS(=O)(=O)c2ccc(Cl)cc2)c1 | n | 59 | n | n | n
COc1ccccc1N1CCN(c2ccc3c(c2)S(=O)(=O)c2cccc(C(=O)NCC4CC4)c2C3=O)CC1 | x | x | x | n | 54

Bioassay records deposited in PubChem by The Scripps Research Institute Molecular Screening Center.
